This is an account of results in ChEMBL document CHEMBL3611998, “Syntheses and studies of new forms of N-sulfonyloxy β-lactams as potential antibacterial agents and β-lactamase inhibitors” (Bioorg Med Chem, 2015).

The source made the active and inactive calls. The rule behind the calls is not given here. Bounds are passed on as bounds.

Assay [1] has as its system Mycolicibacterium vaccae. Description: Antimicrobial activity against Mycobacterium vaccae IMET 10670 at 2 mM incubated for 48 hrs by agar diffusion assay. The class given is functional. Particulars: IMET 10670, 48 h, read-out: DIZ. In short, it runs like this: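 Seeded-agar well diffusion: 2 mM test solution (from 20 mM DMSO stock, diluted 10-fold in MeOH), 50 μL per 9.0 mm well. Inoculum was 0.1 mL of a 0.5 McFarland saline suspension ([…]) in 34 mL Mueller-Hinton No. 2 agar. Incubation was at 37 °C for 48 h, with plates photographed after 3 days. Zone diameters were measured by caliper.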
In general terms: Agar diffusion results depend on both activity and mobility in agar.

The subject of assay [2] is Acinetobacter baumannii. Description: Antimicrobial activity against Acinetobacter baumannii ATCC 17961 at 2 mM incubated for 20 hrs by agar diffusion assay. The assay is classed as functional. Particulars: ATCC 17961, 20 h, read-out: DIZ. In short, it runs like this:
(§1)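 The test solution was made as 20 mM in DMSO and diluted 10-fold in MeOH to 2 mM. Overnight LB cultures were adjusted to a 0.5 McFarland standard ([…] in 0.9% saline), and 0.1 mL was seeded into 34 mL Mueller-Hinton No. 2 agar at 47–50 °C. 50 μL was placed in 9.0 mm wells. Plates were incubated at 37 °C for 20 h, and inhibition zone diameters were measured by caliper.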

Assay [3] deals with Burkholderia dolosa. Nature of the assay: Antimicrobial activity against Burkholderia dolosa at 2 mM incubated for 20 hrs by agar diffusion assay. As to conditions: read-out: DIZ. The assay is classed as functional. In outline: as §1
Assay [4] has as its system Pseudomonas aeruginosa. Description: Antimicrobial activity against wild type Pseudomonas aeruginosa K799 at 2 mM incubated for 20 hrs by agar diffusion assay. The class given is functional. Particulars: K799, 20 h, read-out: DIZ. In outline: as §1
Assay [5] deals with Pseudomonas aeruginosa. Description: Antimicrobial activity against Pseudomonas aeruginosa K799/61 at 2 mM incubated for 20 hrs by agar diffusion assay. The class given is functional. As to conditions: K799/61, 20 h, read-out: DIZ. In short, it runs like this: as §1
The test system of assay [6] is Escherichia coli. Nature of the assay: Antimicrobial activity against Escherichia coli DC0 at 2 mM incubated for 20 hrs by agar diffusion assay. The assay is classed as functional. Particulars: DC0, 20 h, read-out: DIZ. In outline: as §1
For assay [7], the system named is Escherichia coli. Description: Antimicrobial activity against Escherichia coli DC2 assessed as very very unclear inhibition zone at 2 mM incubated for 20 hrs by agar diffusion assay. The class given is functional. Particulars: DC2, 20 h, read-out: DIZ. In outline:
as §1

Assay [8] can be described thus: Inhibition of beta-lactamase KPC-2 (unknown origin) using nitrocefin substrate incubated for 10 mins. In short, it runs like this:
(§2)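 Enzyme was preincubated with inhibitor at rt for 10 min in 50 mM sodium phosphate pH 7 with 0.1 mg/mL BSA. Inhibitor was tested at final concentrations of 160 μM to 3 nM (1:3 series, 8 points). Nitrocefin was then added at 50 μM, and hydrolysis was followed as OD 495 nm over time.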

A short description of assay [9]: Inhibition of beta-lactamase CTX-M-14 (unknown origin) using nitrocefin substrate incubated for 10 mins. In outline:
as §2

Assay [10] can be described thus: Inhibition of beta-lactamase OXA-48 (unknown origin) using nitrocefin substrate incubated for 10 mins. In outline: as §2
Assay [11] can be described thus: Inhibition of beta-lactamase AmpC (unknown origin) using nitrocefin substrate incubated for 10 mins. In outline: as §2
A short description of assay [12]: Inhibition of beta-lactamase SHV-12 (unknown origin) using nitrocefin substrate incubated for 10 mins. In short, it runs like this: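 SHV-12 was added as 50 μL of a 0.111 mg/mL solution and preincubated for 10 min at rt with inhibitor (final 160 μM to 3 nM, 1:3 dilutions). Buffer was 50 mM sodium phosphate pH 7 with 0.1 mg/mL BSA. Reaction was started with 10 μM nitrocefin and followed as OD 495 nm over time.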

The nature of assay [13]: Inhibition of beta-lactamase PAM-2035 (unknown origin) using nitrocefin substrate incubated for 10 mins.
Assay [14] can be described thus: Inhibition of beta-lactamase NDM1 (unknown origin) using imipenem substrate incubated for 10 mins. In short, it runs like this:
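NDM-1 was added as 50 μL of a 0.110 mg/mL solution and preincubated with inhibitor (final 160 μM to 3 nM, 8-point 1:3 series) for 10 min at rt. Buffer was 50 mM sodium phosphate pH 7 with 0.1 mg/mL BSA. 10 μM imipenem was then added, and its disappearance was monitored over time.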

Assay [15] can be described thus: Inhibition of beta-lactamase VIM-1 (unknown origin) using nitrocefin substrate incubated for 10 mins.
For assay [16], the system named is Bacillus spizizenii. Nature of the assay: Antimicrobial activity against Bacillus subtilis ATCC 6633 at 2 mM incubated for 20 hrs by agar diffusion assay. Particulars: ATCC 6633, 20 h, read-out: DIZ. The class given is functional. In short, it runs like this: as §1
Assay [17] relates to Bacillus spizizenii. Description: Antimicrobial activity against Bacillus subtilis ATCC 6633 assessed as unclear inhibition zone at 2 mM incubated for 20 hrs by agar diffusion assay. As to conditions: ATCC 6633, 20 h, read-out: DIZ. The class given is functional. In outline:
as §1

For assay [18], the system named is Staphylococcus aureus. Description: Antimicrobial activity against Staphylococcus aureus SG511 at 2 mM incubated for 20 hrs by agar diffusion assay. The class given is functional. In short, it runs like this: as §1
Assay [19] has as its system Micrococcus luteus. Nature of the assay: Antimicrobial activity against Micrococcus luteus ATCC 10240 at 2 mM incubated for 20 hrs by agar diffusion assay. The class given is functional. Particulars: ATCC 10240, 20 h, read-out: DIZ. In outline:
as §1

The test system of assay [20] is Acinetobacter baumannii. Nature of the assay: Antimicrobial activity against Acinetobacter baumannii ATCC 17961 assessed as unclear inhibition zone at 2 mM incubated for 20 hrs by agar diffusion assay. The assay is classed as functional. Particulars: ATCC 17961, 20 h, read-out: DIZ. In outline: as §1
Assay [21] relates to Escherichia coli. Nature of the assay: Antimicrobial activity against Escherichia coli DC2 at 2 mM incubated for 20 hrs by agar diffusion assay. The assay is classed as functional. As to conditions: DC2, 20 h, read-out: DIZ. In short, it runs like this:
as §1

In assay [22] the test system is Micrococcus luteus. Nature of the assay: Antimicrobial activity against Micrococcus luteus ATCC 10240 assessed as unclear inhibition zone at 2 mM incubated for 20 hrs by agar diffusion assay. The assay is classed as functional. Particulars: ATCC 10240, 20 h, read-out: DIZ. In outline: as §1

In the case of `O=C1CC(CBr)N1OS(=O)(=O)c1ccc2ccccc2c1` (centres undefined), the zone of inhibition at 2000 µM in assay [1] was determined as 17 mm; in [2] it was 0 mm; in [3], 0 mm; in assay [4] it was 0 mm; in assay [5], 0 mm; in [6] it was 0 mm. Besides, the zone of inhibition at 2000 µM in [7] was 15 mm; in [16] it was 13 mm; in [17] it was 17 mm; in [18] (SG511, 20 h, read-out: DIZ) it was 13 mm; in assay [19], 12 mm. The Ki in assay [8] was over 160 µM; in [9] it was over 160 µM; in [10], over 160 µM; in assay [11], over 160 µM; in assay [12] it was 0.19 µM; in assay [13], over 160 µM. Besides, the Ki in assay [14] and in assay [15] was over 160 µM each time.
In the case of `Cc1ccc(S(=O)(=O)ON2C(=O)CC2Cn2cc(CNC(=O)c3cc(C(F)(F)F)ccc3Cl)nn2)cc1` (centres undefined), the zone of inhibition at 2000 µM in assay [1] worked out at 0 mm; in assay [20] it was 13 mm; in assay [3], 0 mm; in [4], 0 mm; in assay [5] it was 0 mm; in assay [6], 0 mm. Also, the values for the zone of inhibition at 2000 µM in [21], in [17] and in assay [22] were 0 mm, 13 mm and 13 mm, respectively. Further, in [18], the “diameter of the inhibition zone (DIZ)” value is “Active”.

What is called Ki is a dissociation constant, usually derived from enzyme kinetics or from competition with a known ligand.
